Experimental findings from PubChem BioAssay AID2237 (Johns Hopkins Ion Channel Center, 2010) are described below.

In all, about 310,000 compounds went through this assay and about 1,500 (0.48%) were called active.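 Rule for the calls: active = B-score above 5 SD of library B-scores, and initial fluorescence ratio not above library mean plus 5 SD; inactive = the rest.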 Shown is part of a subset that was picked to be rich in actives.

Chain of Short transient receptor potential channel 4 (Mus musculus) (Q9QUQ5 whole entry, looked up): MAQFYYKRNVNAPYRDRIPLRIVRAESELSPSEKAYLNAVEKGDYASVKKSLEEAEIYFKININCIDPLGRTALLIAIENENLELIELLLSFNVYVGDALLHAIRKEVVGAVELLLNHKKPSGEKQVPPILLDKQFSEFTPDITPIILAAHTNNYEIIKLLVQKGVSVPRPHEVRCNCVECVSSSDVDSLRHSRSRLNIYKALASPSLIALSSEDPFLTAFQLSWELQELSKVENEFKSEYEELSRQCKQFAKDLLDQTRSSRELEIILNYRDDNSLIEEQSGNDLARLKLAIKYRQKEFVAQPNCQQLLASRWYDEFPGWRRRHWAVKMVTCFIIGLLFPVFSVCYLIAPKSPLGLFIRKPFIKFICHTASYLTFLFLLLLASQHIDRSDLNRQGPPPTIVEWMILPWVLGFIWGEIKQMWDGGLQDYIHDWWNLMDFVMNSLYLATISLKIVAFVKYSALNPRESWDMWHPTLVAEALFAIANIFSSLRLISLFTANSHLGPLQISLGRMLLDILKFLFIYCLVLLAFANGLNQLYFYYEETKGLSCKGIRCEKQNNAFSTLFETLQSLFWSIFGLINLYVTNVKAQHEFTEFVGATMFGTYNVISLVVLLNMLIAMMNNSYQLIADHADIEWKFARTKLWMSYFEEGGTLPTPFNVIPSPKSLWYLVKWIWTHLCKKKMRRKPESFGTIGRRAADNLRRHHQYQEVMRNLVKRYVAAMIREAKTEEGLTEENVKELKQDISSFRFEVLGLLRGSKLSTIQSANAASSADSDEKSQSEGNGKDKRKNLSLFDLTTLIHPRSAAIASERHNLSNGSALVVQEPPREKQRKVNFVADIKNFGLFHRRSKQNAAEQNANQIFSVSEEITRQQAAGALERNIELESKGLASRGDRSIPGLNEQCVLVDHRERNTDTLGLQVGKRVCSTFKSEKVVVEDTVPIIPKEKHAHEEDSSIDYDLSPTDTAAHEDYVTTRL

In this test the target is Short transient receptor potential channel 4 (Mus musculus) (UniProt Q9QUQ5). In words: TRPC4 cation channel opening, calcium rise – Fluo4 calcium, HEK293 TRPC4beta/mu-opioid cells, primary screen (AID 2237).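 For B-score: positive B-score marks a calcium rise read as TRPC4 activation.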 Conditions: Fluo4 calcium fluorescence, at 10 µM; hits give high values. The method in brief:
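Incubation: 45 min room-temperature Fluo4 loading, 110 s read / System: HEK293 cells stably co-expressing mouse TRPC4beta and mu-opioid receptor / Signal: Fluo4 fluorescence, kinetic / Control set: buffer (low) and maximal DAMGO (high) / Measure: integrated baseline-normalised fluorescence ratio, converted to per-well B score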
For the compound `CCN(CC)c1ccc(NC(=O)CCc2nnc3ccc(N4CCCCC4)nn23)c(C)c1`, the B-score result was “inactive”. The same measure for `C=CCNC(=O)C12CC3CC(C1)CC(C(=O)NCC=C)(C3)C2`: “inactive”; for `CC1CC(C)CN(CCCNC(=O)c2csc3c2CCCCC3)C1` (stereo not given): 97 (active).

`O=S1(=O)CC/C(=N\Nc2ccc(F)cc2)c2ccsc21`: the B-score result is “inactive”. The same measure for `O=C(NCCN1C(=O)S/C(=C\c2cccnc2)C1=O)c1ccc(S(=O)(=O)N2CCCC2)cc1`: “inactive”; for `COc1ccc(NC(=O)CN(C)C(=O)c2ccc(COc3ccccc3)o2)cc1`: “inactive”; for `COc1cccc(NC(=O)CN2CCN(CC(=O)Nc3ccccc3Cl)CC2)c1`: “inactive”. The same measure for `CCN(CC)CCN(C(=O)c1cc(Cl)sc1Cl)c1nc2cc3c(cc2s1)OCO3`: “inactive”; for `CCCCC(=O)NNC(=S)NC(=O)C(c1ccccc1)c1ccccc1`: 152 (active); for `COc1ccc(N2CCN(C(=O)CCNC(=O)c3ccc(Br)cc3)CC2)cc1`: “inactive”. The same measure for `COC(=O)c1cc(S(=O)(=O)NC2CCN(Cc3ccccc3)CC2)cn1C`: “inactive”; for `CC1CCN(C(=O)C2CCN(S(=O)(=O)N3CCC4(CC3)OCCO4)CC2)CC1`: “inactive”; for `CN(C)CCN(C(=O)CN1C(=O)c2ccccc2C1=O)c1nc2cc3c(cc2s1)OCCO3`: “inactive”.

In the case of `CC(C)(C)[C@H]1C=C(C(=O)NCc2ccccc2)O[C@@H](OCc2ccc(CO)cc2)C1`, the B-score is 136 (active). The same measure for `CC(C)N(Cc1ccccc1)C(=O)COC(=O)c1cnccn1`: “inactive”. The same measure for `COc1ccc(C(=O)NC(=S)NC2CCCCC2)cc1`: “inactive”; for `COCC(=O)Nc1ccc(Br)cc1`: “inactive”; for `COc1ccc(C(=O)NNC(=S)NC(=O)c2ccccc2)cc1`: 180 (active).

For `COc1ccc(N(CC(=O)N2CCCCCC2)S(=O)(=O)c2ccccc2)cc1`, the B-score entry was “inactive”. `CCCCN(CC)CCCNC(=O)CS(=O)(=O)Cc1nc(-c2cccc(OC)c2)oc1C`: the B-score is 56 (active). On to `CC(=O)c1nc2ccccc2n1Cc1ccccc1`, for which the B-score entry was “inactive”.

Take `N[C@@H](Cc1ccccc1)C(=O)N1CCC(C(=O)NCC(=O)Nc2ccc(F)cc2)CC1`: the B-score result was “inactive”.

Regarding `COc1ccc(CCN2C(=O)C3CC=C(C)CC3C2=O)cc1OC` (stereo not given), the B-score entry is “inactive”. The same measure for `OC(CNCCc1ccc(Cl)cc1Cl)COc1ccccc1` (stereo not given): 44 (active); for `CC1(C)C2CCC13CS(=O)(=O)NC3C2` (stereo not given): “inactive”; for `CCCn1c(CCNc2nc(-c3ccc(OC)cc3)cs2)nc2ccccc21`: “inactive”. As to `CCCc1ccc(OCCNC(=O)c2ccco2)cc1`, the B-score result is “inactive”.

As to `COc1ccc(-n2ncc3c(SCC(=O)NNC(C)=O)ncnc32)cc1`, the B-score entry was “inactive”.

Regarding `CCOCCCNC(=O)C(=O)NCCCOCC`, the B-score result is “inactive”. The same measure for `CC(C)N(Cc1nnc(-c2ccc(Cl)cc2)o1)C(=O)C1=COCCO1`: “inactive”; for `CCOC(=O)c1ccc(NC(=O)c2c(NCc3ccccc3)[nH]c(=O)[nH]c2=O)cc1`: “inactive”; for `Cc1onc(-c2ccccc2)c1C(=O)Nc1ccccc1C#N`: “inactive”. Regarding `CCOC(=O)C1CCCCN1Cc1ccc(OC)c(OC)c1OC` (stereo not given), the B-score result was “inactive”.

For the compound `COC(=O)[C@H]1Cc2cnoc2C[C@]1(C)C(=O)O`, the B-score entry was “inactive”. `CCc1ccc(-c2nn(-c3ccccc3)cc2CSC(=N)N)cc1`: the B-score is 260 (active). The same measure for `Cc1ccc(CN2CCN(c3ccccc3Cl)CC2)o1`: “inactive”; for `CS(=O)(=O)N(CC(=O)Nc1ccc(Cl)c(Cl)c1)C1CCCCC1`: “inactive”; for `O=S(=O)(Oc1ccccc1C(=S)N1CCOCC1)c1ccc(Cl)cc1`: “inactive”.

In the case of `CN(C)CCCN(C(=O)c1ccc(S(=O)(=O)N2CCCc3ccccc32)cc1)c1nc2ccc(F)cc2s1`, the B-score was 197 (active).

As to `CCCOC1CCCN(Cc2cn(C)nc2-c2ccccc2F)C1` (stereo not given), the B-score result is “inactive”. The same measure for `O=C(NCc1ccccc1)C1=C[C@@H](C2CCCCC2)C[C@@H](OCc2ccc(CO)cc2)O1`: 151 (active); for `COc1cccc(CC2(CO)CCCN(Cc3nc(-c4cccs4)oc3C)C2)c1` (stereo not given): “inactive”. The same measure for `COc1ccc(C)cc1N(CC(=O)N1CCCC1)S(=O)(=O)c1ccccc1`: “inactive”; for `O=C(NCc1cccnc1)c1cnc2ccccc2n1`: “inactive”. Take `Cc1nc(/N=C(\N)NC(=O)NC2CCCCC2)nc2ccccc12`: the B-score is 90 (active). The same measure for `CCN1C(=O)C(C(=O)NC(C)c2ccccc2)C2CC1(C)Oc1ccccc12` (stereo not given): “inactive”. The same measure for `COc1ccc(-c2nn(-c3ccccc3)cc2C(=O)Nc2nc(CC(C)=O)ns2)cc1`: “inactive”; for `Cc1ccc(S(=O)(=O)N(Cc2cc3ccccc3[nH]c2=O)CC2CCCO2)cc1` (stereo not given): “inactive”; for `CCN(c1ccccc1)S(=O)(=O)c1ccc2[nH]c(=O)[nH]c2c1`: “inactive”. The same measure for `COc1cc(SC#N)ccc1N=Cc1c(C)[nH]n(-c2ccc(C)cc2)c1=O`: “inactive”; for `CCc1cccc(C)c1NS(=O)(=O)c1cc(Br)cnc1N`: “inactive”; for `O=C(NCc1ccccc1Cl)c1csc2c1CCCCC2`: “inactive”. In the case of `Cc1onc(-c2ccccc2)c1C(=O)NNC(=S)NC(=O)c1ccc(F)cc1`, the B-score was 185 (active).

As for `Cc1ccc(CC2CC(=O)N(c3cc(C)ccc3C)C2=O)cc1` (stereo not given), the B-score result was “inactive”. The same measure for `O=S(=O)(c1ccccc1)N1CCC(c2ccccc2)CC1`: “inactive”. The same measure for `CC1(C)N=C(c2ccccn2)C(C)(C)N1O`: “inactive”; for `COc1ccc(-c2cc(=O)oc3cc(OC(C)C(=O)NCC4CCC(C(=O)O)CC4)ccc23)cc1` (stereo not given): “inactive”; for `COC(=O)CC(=O)N1CCN(c2ccc(Cl)c(Cl)c2)CC1`: “inactive”. Regarding `N#CC1(NC(=O)COC(=O)CCN=C2NS(=O)(=O)c3ccccc32)CCCCC1`, the B-score entry was “inactive”.

Regarding `COc1ccc2nc(/N=C(\N)NC(=O)Nc3ccccc3)nc(C)c2c1`, the B-score result was “inactive”. The same measure for `COC(=O)C(CC(=O)Nc1cc(C)ccc1C)Nc1ccccc1OC` (stereo not given): 69 (active); for `COc1ccc(Cl)cc1S(=O)(=O)N1CCC(O)(c2ccc(Cl)cc2)CC1`: “inactive”. The same measure for `Cc1ccc(CCN2CC(C(=O)NCCc3ccccc3)CC2=O)cc1` (stereo not given): “inactive”; for `Cc1cc(C)c(C(=O)CSc2nc(C)cc(=O)[nH]2)c(C)c1`: “inactive”. The same measure for `COc1ccc(-n2ncc3c(N4CCc5ccccc54)ncnc32)cc1`: 64 (active).
